The text below walks through data of ChEMBL document CHEMBL1156631 (J Med Chem, 2008).

In series [1] the target is Cannabinoid receptor 1 (Rattus norvegicus) (UniProt P20272). The experiment in a line: Agonist activity at rat recombinant CB1 receptor expressed in CHO-K1 cells assessed as inhibition of forskolin-stimulated intracellular cAMP level relative to CP-55940. Type of series: functional, cell-based. An outline of the steps: (§1)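 CHO-K1 cells stably expressing human or rat CB1 or CB2 were used. Compounds were diluted from DMSO into HBSS/HEPES/BSA buffer containing 60 µM forskolin, then combined with 5000 cells/well plus Alexa647 anti-cAMP antibody, 1 h at room temperature. A biotinylated-cAMP detection mix was added for another 1 h. Emission at 665 nm gave concentration-response curves and EC50; Emax is expressed as a percentage of the reference agonist maximum.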
Chain of Cannabinoid receptor 1 (Rattus norvegicus) (P20272 whole entry): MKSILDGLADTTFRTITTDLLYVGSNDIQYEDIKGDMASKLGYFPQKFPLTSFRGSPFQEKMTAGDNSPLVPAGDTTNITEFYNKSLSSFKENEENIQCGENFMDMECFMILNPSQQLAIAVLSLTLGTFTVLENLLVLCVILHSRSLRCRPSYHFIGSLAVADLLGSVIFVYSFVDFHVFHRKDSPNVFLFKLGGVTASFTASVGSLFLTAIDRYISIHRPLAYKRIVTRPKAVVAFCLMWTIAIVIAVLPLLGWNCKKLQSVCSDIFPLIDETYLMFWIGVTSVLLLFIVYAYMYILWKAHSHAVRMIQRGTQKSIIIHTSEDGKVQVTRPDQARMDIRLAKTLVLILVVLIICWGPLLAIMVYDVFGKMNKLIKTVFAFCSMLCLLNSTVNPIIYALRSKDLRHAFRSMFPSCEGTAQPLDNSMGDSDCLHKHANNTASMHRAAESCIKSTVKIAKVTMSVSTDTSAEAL
Background: Changes in cAMP serve as a functional read-out for many G protein-coupled receptors.

In series [2] the target is T1, Cannabinoid receptor 1 (Homo sapiens, UniProt P21554). In words: Agonist activity at human recombinant CB1 receptor expressed in CHO-K1 cells assessed as inhibition of forskolin-stimulated intracellular cAMP level relative to CP-55940. Type of series: functional, cell-based. An outline of the steps:
as §1

Series [3] concerns the target T2, Cannabinoid receptor 2 (Rattus norvegicus, UniProt Q9QZN9).
T2 sequence (Q9QZN9 whole entry): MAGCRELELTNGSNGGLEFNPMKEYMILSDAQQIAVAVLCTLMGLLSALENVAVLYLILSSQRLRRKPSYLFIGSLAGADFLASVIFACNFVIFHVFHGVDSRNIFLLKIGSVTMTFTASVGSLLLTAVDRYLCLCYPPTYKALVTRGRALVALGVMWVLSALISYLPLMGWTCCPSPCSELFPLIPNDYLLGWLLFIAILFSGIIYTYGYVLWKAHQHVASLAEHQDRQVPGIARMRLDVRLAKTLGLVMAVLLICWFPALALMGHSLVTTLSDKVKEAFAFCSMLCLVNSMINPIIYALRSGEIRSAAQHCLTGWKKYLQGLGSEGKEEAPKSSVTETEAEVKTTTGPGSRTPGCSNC
The experiment in a line: Agonist activity at rat recombinant CB2 receptor expressed in CHO-K1 cells assessed as inhibition of forskolin-stimulated intracellular cAMP level. Type of series: functional, cell-based. The method, boiled down: as §1

Series [4] has as its target T3, Cannabinoid receptor 2 (Homo sapiens, UniProt P34972). The experiment in a line: Agonist activity at human recombinant CB2 receptor expressed in CHO-K1 cells assessed as inhibition of forskolin-stimulated intracellular cAMP level. Type of series: functional, cell-based. The method, boiled down:
(§2)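 CHO-K1 cells stably expressing human or rat CB1 or CB2 were used. Compounds were diluted from DMSO into HBSS/HEPES/BSA buffer containing 60 µM forskolin, then combined with 5000 cells/well plus Alexa647 anti-cAMP antibody, 1 h at room temperature. A biotinylated-cAMP detection mix was added for another 1 h.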

The target of series [5] is T1, Cannabinoid receptor 1. The experiment in a line: Agonist activity at human recombinant CB1 receptor expressed in Sf9 cells by GTP-europium binding assay relative to CP-55940. The method, boiled down: (§3)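 Membranes were from Sf9 insect cells cotransfected with CB1 or CB2 plus Gαi3 (Bmax 1.7 pmol/mL). Compound (0.01 nM–10 µM, 1% DMSO final) was added to buffer with Hepes, BSA, 10 mM MgCl2, 150 mM NaCl, 5 µM GDP, 10 nM GTP-europium, saponin and membranes (CB1 4.5 µg/well, CB2 14 µg/well). Incubation was 45 min at room temperature, then filtration and washing, with fluorescence read at 615 nm. 100% efficacy was set by 3 µM reference agonist.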

For series [6], the target named is T3, Cannabinoid receptor 2. In words: Agonist activity at human recombinant CB2 receptor expressed in Sf9 cells by GTP-europium binding assay. An outline of the steps:
(§4)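 Membranes were from Sf9 insect cells cotransfected with CB1 or CB2 plus Gαi3 (Bmax 1.7 pmol/mL). Compound (0.01 nM–10 µM, 1% DMSO final) was added to buffer with Hepes, BSA, 10 mM MgCl2, 150 mM NaCl, 5 µM GDP, 10 nM GTP-europium, saponin and membranes (CB1 4.5 µg/well, CB2 14 µg/well). 100% efficacy was set by 3 µM reference agonist.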

Series [7] addresses T1, Cannabinoid receptor 1. The experiment in a line: Agonist activity at human recombinant CB1 receptor expressed in CHO-K1 cells assessed as inhibition of forskolin-stimulated intracellular cAMP level. Type of series: functional, cell-based. An outline of the steps: as §2
Series [8] is described as follows: Metabolic stability in rat liver microsomes. Type of series: ADME, Microsome. Conditions: read-out: Stability. Background: Liver microsomes are vesicles of endoplasmic reticulum, rich in cytochrome P450 enzymes.
The target in series [9] is T3, Cannabinoid receptor 2. In words: Agonist activity at human recombinant CB2 receptor expressed in Sf9 cells by GTP-europium binding assay relative to CP-55940. An outline of the steps: as §3
The target of series [10] is T3, Cannabinoid receptor 2. In words: Agonist activity at human recombinant CB2 receptor expressed in CHO-K1 cells assessed as inhibition of forskolin-stimulated intracellular cAMP level relative to CP-55940. Type of series: functional, cell-based. The method, boiled down: as §1
The nature of series [11]: Metabolic stability in human liver microsomes. Type of series: ADME, Microsome. Conditions: read-out: Stability.
Series [12] deals with Cannabinoid receptor 1 (Rattus norvegicus, UniProt P20272). The experiment in a line: Agonist activity at rat recombinant CB1 receptor expressed in CHO-K1 cells assessed as inhibition of forskolin-stimulated intracellular cAMP level. Type of series: functional, cell-based. The method, boiled down: as §2
Chain of Cannabinoid receptor 1 (Rattus norvegicus, UniProt P20272) (P20272 whole entry): as the sequence (P20272 whole entry) above
In series [13] the target is T4, Cannabinoid receptor 2 (Rattus norvegicus) (UniProt Q9QZN9).
T4 sequence (whole entry): T2 sequence (Q9QZN9 whole entry)
In words: Agonist activity at rat recombinant CB2 receptor expressed in CHO-K1 cells assessed as inhibition of forskolin-stimulated intracellular cAMP level relative to CP-55940. Type of series: functional, cell-based. An outline of the steps:
as §1

In series [14] the target is T1, Cannabinoid receptor 1. The experiment in a line: Agonist activity at human CB1 receptor expressed in Sf9 cells by GTP-europium binding assay. An outline of the steps:
as §4

T1 sequence (P21554 whole entry): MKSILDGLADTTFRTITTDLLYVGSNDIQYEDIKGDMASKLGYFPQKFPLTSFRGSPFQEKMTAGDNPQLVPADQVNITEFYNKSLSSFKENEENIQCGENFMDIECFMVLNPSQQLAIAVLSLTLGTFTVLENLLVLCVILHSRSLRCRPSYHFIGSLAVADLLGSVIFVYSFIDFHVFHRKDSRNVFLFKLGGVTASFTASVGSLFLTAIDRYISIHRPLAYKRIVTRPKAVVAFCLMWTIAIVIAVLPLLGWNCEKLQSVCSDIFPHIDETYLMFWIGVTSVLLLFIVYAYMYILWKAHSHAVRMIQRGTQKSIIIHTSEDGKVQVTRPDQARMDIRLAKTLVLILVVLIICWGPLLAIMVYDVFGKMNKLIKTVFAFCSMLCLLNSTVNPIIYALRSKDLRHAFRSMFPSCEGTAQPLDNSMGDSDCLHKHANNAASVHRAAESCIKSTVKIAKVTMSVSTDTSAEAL
T3 sequence (P34972 whole entry): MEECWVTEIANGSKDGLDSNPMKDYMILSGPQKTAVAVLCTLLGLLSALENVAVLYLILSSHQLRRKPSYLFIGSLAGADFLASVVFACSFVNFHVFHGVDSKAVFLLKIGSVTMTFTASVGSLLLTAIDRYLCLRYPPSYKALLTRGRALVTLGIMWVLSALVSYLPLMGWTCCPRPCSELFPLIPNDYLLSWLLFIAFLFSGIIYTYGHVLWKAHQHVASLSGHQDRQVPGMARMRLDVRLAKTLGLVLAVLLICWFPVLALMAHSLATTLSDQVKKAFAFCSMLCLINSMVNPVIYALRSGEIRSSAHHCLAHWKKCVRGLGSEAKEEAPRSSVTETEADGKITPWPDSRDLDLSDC

As usually defined, the Emax is the greatest response seen or fitted, relative to the assay's reference. Broadly, the EC50 is the concentration giving half of the maximal effect. Turning to `O=C(CCc1nc(-c2ccc(F)cc2Cl)no1)Nc1nc2ccc(OC(F)(F)F)cc2s1`, the Emax in series [1] is 21%; at Cannabinoid receptor 1 [2], 36%; at Cannabinoid receptor 1 [5], 36%; at Cannabinoid receptor 2 [9], 120%; at Cannabinoid receptor 2 [10] it was 99%; in series [13] it was 98%. Besides, the EC50 at Cannabinoid receptor 2 [3] is 6.9 nM; at Cannabinoid receptor 2 [4], 6.5 nM; on Cannabinoid receptor 2 [6], 3 nM; on Cannabinoid receptor 1 [7], above 1000 nM; on Cannabinoid receptor 1 [12], above 1000 nM; at Cannabinoid receptor 1 [14] it was 1900 nM. Further, the microsomal CLint in series [8] and in [11] was below 100 µL/min/mg throughout.
Consider `Fc1ccc(-c2noc(CCCOc3cnc4ccc(Cl)cc4c3)n2)c(Cl)c1`, for which the Emax was found to be 98% in series [1]; 48% at Cannabinoid receptor 1 [2]; 92% at Cannabinoid receptor 1 [5]; 110% on Cannabinoid receptor 2 [9]; 99% at Cannabinoid receptor 2 [10]; 99% in [13]. The concentration giving a half-maximal response (EC50) stood at 5.1 nM on Cannabinoid receptor 2 [3]; 3.6 nM at Cannabinoid receptor 2 [4]; 7.2 nM on Cannabinoid receptor 2 [6]; 990 nM on Cannabinoid receptor 1 [7]; 83 nM on Cannabinoid receptor 1 [12]; 1100 nM on Cannabinoid receptor 1 [14].
Regarding `CC(C)(C)c1cc(NC(=O)CCc2nc(-c3ccc(F)cc3Cl)no2)no1`, the Emax in series [1] amounted to 110%; at Cannabinoid receptor 1 [2], 48%; on Cannabinoid receptor 1 [5], 103%; on Cannabinoid receptor 2 [9], 120%; on Cannabinoid receptor 2 [10], 96%; in series [13], 100%. Moreover, the EC50 on Cannabinoid receptor 2 [3] is 0.4 nM; at Cannabinoid receptor 2 [4], 0.7 nM; on Cannabinoid receptor 2 [6] it was 0.2 nM; on Cannabinoid receptor 1 [7], above 1000 nM; on Cannabinoid receptor 1 [12] it was 170 nM; at Cannabinoid receptor 1 [14] it was 1600 nM.
Turning to `Fc1ccc(-c2noc(CCCNc3nc4ccc(Cl)cc4s3)n2)c(Cl)c1`, the Emax was determined as 45% in series [1]; 25% on Cannabinoid receptor 1 [2]; 16% at Cannabinoid receptor 1 [5]; 100% on Cannabinoid receptor 2 [9]; 87% at Cannabinoid receptor 2 [10]; 66% in series [13]. For the same compound, the EC50 on Cannabinoid receptor 2 [3] is 290 nM; on Cannabinoid receptor 2 [4] it was 110 nM; at Cannabinoid receptor 2 [6] it was 170 nM; at Cannabinoid receptor 1 [7], above 1000 nM; on Cannabinoid receptor 1 [12], above 1000 nM; on Cannabinoid receptor 1 [14], 3300 nM.
As for `CCn1c2ccccc2c2cc(NC(=O)CCc3nc(-c4ccc(F)cc4C#N)no3)ccc21`, the Emax is 84% in [1]; 12% on Cannabinoid receptor 1 [2]; 39% at Cannabinoid receptor 1 [5]; 120% on Cannabinoid receptor 2 [9]; 110% at Cannabinoid receptor 2 [10]; 130% in series [13]. Also, the concentration giving a half-maximal response (EC50) was 0.13 nM on Cannabinoid receptor 2 [3]; 0.33 nM on Cannabinoid receptor 2 [4]; 0.85 nM at Cannabinoid receptor 2 [6]; above 1000 nM at Cannabinoid receptor 1 [7]; 240 nM on Cannabinoid receptor 1 [12]; 709 nM on Cannabinoid receptor 1 [14].
Regarding `CC(C)(C)c1ncc(OCCCc2nc(-c3ccc(F)cc3Cl)no2)cn1`, the Emax worked out at 86% in series [1]; 63% at Cannabinoid receptor 1 [2]; 99% at Cannabinoid receptor 1 [5]; 110% on Cannabinoid receptor 2 [9]; 91% at Cannabinoid receptor 2 [10]; 100% in series [13]. For the same compound, the EC50 worked out at 16 nM on Cannabinoid receptor 2 [3]; 24 nM on Cannabinoid receptor 2 [4]; 4.9 nM at Cannabinoid receptor 2 [6]; 1500 nM on Cannabinoid receptor 1 [7]; 540 nM at Cannabinoid receptor 1 [12]; 610 nM at Cannabinoid receptor 1 [14].
For the compound `CCn1c2ccccc2c2cc(NC(=O)CCc3nc(-c4ccc(F)cc4Cl)no3)ccc21`, the Emax in series [1] was 79%; at Cannabinoid receptor 1 [2] it was 20%; on Cannabinoid receptor 1 [5] it was 65%; on Cannabinoid receptor 2 [9], 98%; on Cannabinoid receptor 2 [10] it was 100%; in series [13], 98%. The EC50 was 0.4 nM on Cannabinoid receptor 2 [3]; 0.6 nM on Cannabinoid receptor 2 [4]; 1.8 nM on Cannabinoid receptor 2 [6]; above 1000 nM at Cannabinoid receptor 1 [7]; 330 nM on Cannabinoid receptor 1 [12]; 1200 nM at Cannabinoid receptor 1 [14].
